For data set [1], the system named is Mus musculus. The experiment in a line: Toxicity in ICR mouse allografted with mouse S180A assessed as mortality at 125 mg/kg, ip qd for 5 days. The data set is classed as organism-based. The arrangement: dose 125 mg/kg, route intraperitoneal. Particulars: in vivo, 120 h. An outline of the steps:
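Ascites Sarcoma 180 (1 × 10^7 cells) implanted into ICR mice, six per group; compound in saline ip once daily days 1-5; sacrifice on day 7; total packed cell volume (ascites volume × PCV) compared with controls as T/C %; mortality recorded.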

Data set [2] relates to Rattus norvegicus. The experiment in a line: Diabetogenic activity in iv dosed Wistar rat assessed as increase in blood sugar level administered as single dose by glucose oxidase method. The data set is classed as ADME, organism-based. The note with it: in vivo. An outline of the steps: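 Male Wistar rats, about 200 g, five per group, fasted 16 h. Single iv dose into the femoral vein in physiological saline, equimolar across compounds. Caudal-vein blood sampled at set times over 24 h. Sugar measured by glucose oxidase.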

Data set [3] in a line: Antitumor activity against mouse S180A allografted in ICR mouse assessed as tumor growth at 125 mg/kg, ip qd for 5 days measured on day 7 relative to control. The data set is classed as functional. The note with it: route intraperitoneal. An outline of the steps:
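Ascites Sarcoma 180 (1 × 10^7 cells) implanted into ICR mice, six animals per group. Five daily ip injections in saline (days 1–5). Sacrificed day 7. T/C % computed from total packed cell volume (ascites volume × PCV) vs controls. Grades: 100-66 = -, 65-41 = +, 40-11 = ++, 10-0 = +++.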

What is called T/C is the result in the treated group divided by that in the control group, in per cent.

As for `CCCCN(N=O)C(=O)N[C@H]1[C@@H](OC)O[C@H](CO)[C@@H](O)[C@@H]1O`, the Activity result in data set [1] and in data set [2] was “Non-toxic” each time. In data set [3], the T/C is 75%.

These data come from ChEMBL document CHEMBL3272319, “Alkyl streptozotocin analogues with improved biological activities” (J Med Chem, 1976).
